Measured values of several laboratories.

Structure (SMILES) | target or system | assay | system | conditions | measurement | value
C=C(F)C(=O)N1CCN(c2nc(OC[C@@H]3CCCN3C)nc3c2CCN(c2cccc4cccc(Cl)c24)C3)C[C@@H]1CC#N | NCI-H2122 | cell growth or viability, ATP luminescence | – | – | IC50 | 192 nM
CO[C@@H]1[C@@H](OC(N)=O)[C@@H](O)[C@H](Oc2ccc3c(O)c(NC(=O)c4ccc(O)c(CC=C(C)C)c4)c(=O)oc3c2C)OC1(C)C | Klebsiella pneumoniae | microbial growth, broth dilution | ATCC10031 | – | MIC | 0.5 µg/mL
NC(=O)c1ccc(Oc2ccc(C(=O)C(Cl)Cl)cc2[N+](=O)[O-])cc1 | NCI-H1650 | cell growth or viability, MTT | – | 2.5 µM | inhibition | 59.3%
COc1ccc(COC[C@@](O)(CNCc2ccccc2)[C@@H]2CC[C@@H](C)C[C@H]2OCc2ccc(OC)cc2)cc1 | A2780 | cell growth or viability, MTT | – | 30 µM, 72 h | inhibition | 100%
Cl.N[C@@H]1CCN(c2cc(C(=O)NCC(=O)O)ccc2NC(=O)c2cc(Br)c(Br)[nH]2)C1 | Klebsiella pneumoniae | microbial growth, broth dilution | ATCC700603 | – | MIC | > 32 µg/mL
COc1ccc(CNC[C@](O)(COCc2ccc(OC)cc2)[C@@H]2CC[C@@H](C)C[C@H]2OCc2ccc(OC)cc2)cc1 | A2780 | cell growth or viability, MTT | – | 10 µM, 72 h | inhibition | 98.7%
COc1cccc2c1C(=O)c1c(O)c3c(c(O)c1C2=O)C[C@@](O)(C(=O)CO)C[C@@H]3O[C@H]1C[C@H](N)[C@H](O)[C@H](C)O1 | Caco-2 | cell growth or viability, MTT | – | 12.5 µg/mL, 48 h, serum-free | viability | 40.5%
C[C@@H]1CC[C@@H]([C@](C)(O)CNCc2cccc(F)c2)[C@H](OCc2ccccc2)C1 | A2780 | cell growth or viability, MTT | – | 10 µM, 72 h | inhibition | 30.6%
Cc1[nH]c(C(=O)Nc2ccc(C(=O)NCC(=O)O)cc2N2CCN(C(=O)OC(C)(C)C)CC2)c(Cl)c1Cl | Klebsiella pneumoniae | microbial growth, broth dilution | ATCC700603 | – | MIC | > 32 µg/mL
CC(=O)Nc1ccc(Oc2ccc(C(=O)C(Cl)Cl)cc2[N+](=O)[O-])cc1Cl | NCI-H1650 | cell growth or viability, MTT | – | 2.5 µM | inhibition | 77.8%
COc1ccc(CNC[C@](O)(COCc2ccc(F)cc2)[C@@H]2CC[C@@H](C)C[C@H]2OCc2ccc(F)cc2)cc1 | A2780 | cell growth or viability, MTT | – | 10 µM, 72 h | inhibition | 93.8%
CN[C@H](CC(C)C)C(=O)N[C@H]1C(=O)N[C@@H](CC(N)=O)C(=O)N[C@H]2C(=O)N[C@H]3C(=O)N[C@H](C(=O)N[C@H](C(=O)O)c4cc(O)cc(O)c4-c4cc3ccc4O)[C@H](O)c3ccc(c(Cl)c3)Oc3cc2cc(c3O[C@@H]2O[C@H](CO)[C@@H](O)[C@H](O)[C@H]2O[C@H]2C[C@](C)(N)[C@H](O)[C@H](C)O2)Oc2ccc(cc2Cl)[C@H]1O | Streptococcus pneumoniae | microbial growth | ATCC49619 | – | MIC | 0.25 µM
Cc1[nH]c(C(=O)Nc2ccc(C(=O)NCC(=O)O)cc2N2CC[C@@H](NC(=O)OC(C)(C)C)C2)c(Cl)c1Cl | Klebsiella pneumoniae | microbial growth, broth dilution | ATCC700603 | – | MIC | > 32 µg/mL
C[C@@H]1CC[C@@H]([C@](C)(O)CNCc2cccc3ccccc23)[C@H](OCc2ccccc2)C1 | A2780 | cell growth or viability, MTT | – | 30 µM, 72 h | inhibition | 94.2%
C=CC(=O)NC1CCN(c2ncc3ncnc(Nc4ccc(Oc5ccc6c(c5)ncn6C)c(C)c4)c3n2)CC1 | LS180 | cell growth or viability | – | – | EC50 | 5480 nM
